Experiment [1] can be described thus: Inhibition of baboon liver MAOB. The arrangement: species or system Papio hamadryas. The essentials:
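Baboon liver mitochondrial fractions as MAO-B source, with MMTP as substrate. IC50 from means ± SEM of duplicate determinations. Reversibility was tested by preincubating inhibitor (40 nM) with the mitochondria for 0, 15, 30 and 60 min.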

The target in experiment [2] is T1, Amine oxidase [flavin-containing] A (Homo sapiens, UniProt P21397).
T1 sequence (P21397 whole entry): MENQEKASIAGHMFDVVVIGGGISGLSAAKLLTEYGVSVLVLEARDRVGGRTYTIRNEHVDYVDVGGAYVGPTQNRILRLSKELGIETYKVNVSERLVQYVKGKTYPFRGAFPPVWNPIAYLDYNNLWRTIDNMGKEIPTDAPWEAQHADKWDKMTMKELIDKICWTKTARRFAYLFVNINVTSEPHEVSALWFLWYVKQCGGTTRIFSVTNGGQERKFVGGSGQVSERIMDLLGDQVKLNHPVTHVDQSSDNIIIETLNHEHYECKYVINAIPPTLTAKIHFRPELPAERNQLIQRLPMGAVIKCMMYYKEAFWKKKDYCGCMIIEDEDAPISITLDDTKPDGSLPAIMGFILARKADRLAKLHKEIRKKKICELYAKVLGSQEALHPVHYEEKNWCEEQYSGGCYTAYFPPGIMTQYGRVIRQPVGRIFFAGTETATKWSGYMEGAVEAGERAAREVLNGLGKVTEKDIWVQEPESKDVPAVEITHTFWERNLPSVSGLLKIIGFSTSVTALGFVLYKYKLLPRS
Kind of experiment: Inhibition of recombinant wild-type MAOA from human liver expressed in Pichia pastoris.

For experiment [3], the target named is T2, Amine oxidase [flavin-containing] B (Homo sapiens, UniProt P27338).
T2 sequence (P27338 whole entry): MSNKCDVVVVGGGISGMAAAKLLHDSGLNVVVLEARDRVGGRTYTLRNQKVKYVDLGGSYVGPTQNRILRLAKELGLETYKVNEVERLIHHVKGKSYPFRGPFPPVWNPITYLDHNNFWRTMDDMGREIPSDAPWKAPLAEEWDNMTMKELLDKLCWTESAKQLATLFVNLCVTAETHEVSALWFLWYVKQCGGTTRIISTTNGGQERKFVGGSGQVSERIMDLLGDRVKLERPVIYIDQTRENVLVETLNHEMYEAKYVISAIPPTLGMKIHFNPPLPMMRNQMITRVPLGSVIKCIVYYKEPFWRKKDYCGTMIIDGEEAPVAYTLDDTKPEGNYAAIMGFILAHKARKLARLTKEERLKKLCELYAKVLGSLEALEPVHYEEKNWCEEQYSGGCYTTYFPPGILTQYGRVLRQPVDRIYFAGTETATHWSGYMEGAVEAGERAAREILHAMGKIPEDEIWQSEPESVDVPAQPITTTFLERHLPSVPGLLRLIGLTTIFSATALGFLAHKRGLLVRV
Nature of the experiment: Inhibition of recombinant wild-type MAOB from human liver expressed in Pichia pastoris.

The species entered for the next experiment is Homo sapiens. Nature of the experiment: Selectivity ratio of Ki for recombinant wild-type MAOA from human liver to Ki for recombinant wild-type MAOB from human liver. The essentials: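 Substrates were p-CF3-benzylamine for MAO-A (243 nm) and benzylamine for MAO-B (250 nm), six concentrations 50–3000 µM, three inhibitor levels. Ki from apparent Km versus inhibitor; selectivity = Ki(MAO-A)/Ki(MAO-B).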

A short description of experiment [4]: Inhibition of human MAOB […] mutant.

One may read the IC50 as the point on the concentration scale where inhibition reaches its midpoint. A low value points to higher potency. Broadly, the Ki is the dissociation constant of the complex between target and ligand, obtained from inhibition or displacement.

As for `O=C1Nc2ccc(/C=C/c3ccccc3)cc2C1=O`, the midpoint of inhibition in experiment [1], the IC50, lay at 41.7 nM. In addition, the results for the Ki in experiment [2], in experiment [3] and in experiment [4] were 780 nM, 310 nM and 1.1 µM, respectively. Moreover, the Ratio Ki in the experiment listed under Homo sapiens was 5.

With `O=C1Nc2ccc(/C=C/c3cccc(F)c3)cc2C1=O`, the Ki in experiment [2] is 2200 nM.

In experiment [1], `O=C1Nc2ccc(/C=C/c3cccc(Cl)c3)cc2C1=O` yielded an IC50 of 20.7 nM. Moreover, the inhibitory constant (Ki) in experiment [2] is 5600 nM; in experiment [3], 1400 nM; in experiment [4], 12.5 µM. Further, the Ratio Ki in the experiment filed under Homo sapiens came out at 2.5.
